pEC50, pKi: −log10 of the molar value.
What was measured:
Cannabinoid receptor 1 [1] = molecular target: T1, Cannabinoid receptor 1 (Homo sapiens, UniProt P21554); test: Displacement of [3H]CP-55940 from human cloned CB1 receptor by scintillation spectrometry
In short: (§1)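 Cloned human CB1 or CB2 receptor membranes incubated with 0.2–0.6 nM [3H]CP55940 in 50 mM Tris–HCl pH 7.0 with 5.0 mM MgCl2, 1.0 mM EGTA and 1.0 mg/ml fatty-acid-free BSA. CB2 ran 60 min at room temperature and CB1 120 min at 30 °C. Samples filtered through PEI/BSA-soaked GF/C filters and rinsed six times with cold buffer. Counted by scintillation, with nonspecific binding defined by WIN55212-2. Ki is the geometric mean of at least three determinations.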

Cannabinoid receptor 2 [2] = molecular target: T2, Cannabinoid receptor 2 (Homo sapiens, UniProt P34972); test: Displacement of [3H]CP-55940 from human cloned CB2 receptor by scintillation spectrometry; in short: as §1
T2 sequence (P34972 whole entry): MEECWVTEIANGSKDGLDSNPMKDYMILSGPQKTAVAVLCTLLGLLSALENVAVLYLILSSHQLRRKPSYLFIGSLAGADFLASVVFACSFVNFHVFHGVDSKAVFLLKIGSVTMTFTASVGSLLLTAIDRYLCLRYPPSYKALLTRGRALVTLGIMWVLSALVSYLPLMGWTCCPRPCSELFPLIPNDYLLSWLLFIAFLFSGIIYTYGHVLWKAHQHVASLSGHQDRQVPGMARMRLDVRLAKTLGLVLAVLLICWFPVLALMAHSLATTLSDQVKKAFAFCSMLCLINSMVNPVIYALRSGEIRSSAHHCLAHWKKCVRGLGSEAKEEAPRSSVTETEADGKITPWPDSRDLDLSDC

Homo sapiens = organism: Homo sapiens; test: Ratio of Ki for human cloned CB1 receptor to Ki for human cloned CB2 receptor; in short: as §1
Cannabinoid receptor 2 [3] = molecular target: T2, Cannabinoid receptor 2; test: Agonist activity at human cloned CB2 receptor assessed as stimulation of [35S]GTPgammaS binding
Cannabinoid receptor 1 [4] = molecular target: T1, Cannabinoid receptor 1; test: Displacement of [3H]CP-55940 from human cloned CB1 receptor at 10 uM by scintillation spectrometry
Rattus norvegicus [5] = test: Antiallodynic activity in rat hind paw incisional model assessed as mechanical paw-withdrawal threshold at 30 mg/kg, ip after 30 mins relative to control; format: functional; conditions: route intraperitoneal
In short: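 Rat hindpaw incision model. Mechanical paw-withdrawal threshold measured on the left hindpaw, 30 min after ip dosing at 30 mg/kg. N = 8 per group. Compared with the vehicle-treated group.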

Rattus norvegicus [6] = test: Antiallodynic activity in rat hind paw incisional model assessed as mechanical paw-withdrawal threshold at 300 mg/kg, po after 120 mins in presence of aminobenzotriazole relative to aminobenzotriazole-treated control; format: functional
In short: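 Rat hindpaw incision model. Rats pretreated with the P450 suicide inhibitor aminobenzotriazole, then dosed 300 mg/kg po 120 min before testing. Left hindpaw mechanical withdrawal threshold read, N = 8 per group. One-way ANOVA with protected t-test against ABT-vehicle incised animals.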

[7] = Metabolic stability in human liver microsomes after 30 mins; format: ADME, Microsome; conditions: read-out: Stability
[8] = Metabolic stability in rat liver microsomes after 30 mins; format: ADME, Microsome; conditions: read-out: Stability

T1 sequence (P21554 whole entry): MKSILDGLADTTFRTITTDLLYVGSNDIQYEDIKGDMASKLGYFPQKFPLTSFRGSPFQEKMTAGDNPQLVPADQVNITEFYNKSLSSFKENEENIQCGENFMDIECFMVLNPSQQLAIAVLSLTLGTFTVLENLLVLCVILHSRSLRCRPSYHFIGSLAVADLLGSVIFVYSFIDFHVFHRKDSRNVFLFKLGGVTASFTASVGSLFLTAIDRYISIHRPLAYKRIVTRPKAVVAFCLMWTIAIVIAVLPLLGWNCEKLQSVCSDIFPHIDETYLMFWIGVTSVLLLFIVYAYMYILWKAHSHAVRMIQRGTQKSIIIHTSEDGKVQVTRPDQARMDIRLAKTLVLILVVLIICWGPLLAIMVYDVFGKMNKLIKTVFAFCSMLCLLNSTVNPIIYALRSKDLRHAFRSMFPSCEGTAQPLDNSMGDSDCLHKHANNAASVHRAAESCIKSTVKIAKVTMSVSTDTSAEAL

Structure (SMILES)	pKi (Cannabinoid receptor 1 [1])	pKi (Cannabinoid receptor 2 [2])	Ratio Ki (Homo sapiens)	pEC50 (Cannabinoid receptor 2 [3])	Activity (Cannabinoid receptor 1 [4]) [%]	Activity (Rattus norvegicus [5]) [%]	Activity (Rattus norvegicus [6]) [%]	remaining at 0.5 h [7] [%]	remaining at 0.5 h [8] [%]
Cc1ccc(-c2nc(CC(C)(C)C)cs2)cc1S(=O)(=O)N1CCOCC1	6.70	8.28	38	7.64	–	–	–	–	–
Cc1ccc(C(=O)N[C@@H]2C(C)(C)[C@@H]3CC[C@@]2(C)C3)cc1S(=O)(=O)N1CCOCC1	6.89	8.41	31	8.34	–	–	–	–	–
Cc1ccc(NC(=O)c2ccccc2Cl)cc1S(=O)(=O)N1CCOCC1	5.96	6.77	6.5	6.41	–	–	–	–	–
Cc1ccc(C(=O)NC(C(C)(C)C)C(C)(C)C)cc1S(=O)(=O)N1CCOCC1	–	–	9	–	–	–	–	–	–
Cc1ccc(NC(=O)c2cccc(Cl)c2)cc1S(=O)(=O)N1CCOCC1	6.57	6.92	2.3	6.66	–	–	–	–	–
Cc1ccc(-c2nnn[nH]2)cc1S(=O)(=O)N1CCOCC1	< 5.30	< 5.30	–	–	–	–	–	–	–
Cc1ccc(-c2cc(C(C)(C)C)[nH]n2)cc1S(=O)(=O)N1CCOCC1	5.16	6.80	–	6.89	–	–	–	–	–
Cc1ccc(NC(=O)C(C)(C(F)(F)F)C(F)(F)F)cc1S(=O)(=O)N1CCOCC1	6.33	7.64	20	7.54	–	–	–	–	–
Cc1ccc(-c2nc(CC(C)(C)C)c[nH]2)cc1S(=O)(=O)N1CCOCC1	5.96	7.44	31	7.33	–	–	–	–	–
Cc1ccc(-c2cc(CC3CCCCC3)[nH]n2)cc1S(=O)(=O)N1CCOCC1	5.85	7.06	16	6.72	–	–	–	–	–
Cc1ccc(NC(=O)C2CCCCC2C)cc1S(=O)(=O)N1CCOCC1 (stereo unspecified)	5.74	7.85	130	7.38	–	–	–	–	–
Cc1ccc(-c2nc(C(C)(C)C)cs2)cc1S(=O)(=O)N1CCOCC1	6.59	8.24	47	7.68	–	–	–	–	–
Cc1ccc(-c2n[nH]c(C(C)(C)C)n2)cc1S(=O)(=O)N1CCOCC1	6.28	7.00	5.3	6.89	–	–	–	–	–
Cc1ccc(NC(=O)[C@@H]2C(C)(C)[C@@H]3CC[C@@]2(C)C3)cc1S(=O)(=O)N1CCOCC1	6.19	8.77	380	8.02	–	–	–	–	–
Cc1ccc(-c2nc(C(C)(C)C)c[nH]2)cc1S(=O)(=O)N1CCOCC1	5.96	7.64	48	7.24	–	–	–	–	–
Cc1ccc(-c2nnn(CC(C)(C)C)n2)cc1S(=O)(=O)N1CCOCC1	6.89	7.77	7.6	7.31	–	–	–	–	–
Cc1ccc(NC(=O)[C@H]2C[C@@]3(C)CC[C@]2(C)O3)cc1S(=O)(=O)N1CCOCC1	–	5.70	–	–	44	–	–	–	–
Cc1ccc(NC(=O)C(C(C)(C)C)C(C)(C)C)cc1S(=O)(=O)N1CCOCC1	5.92	7.96	110	7.51	–	–	–	–	–
Cc1ccc(-c2noc(CC(C)(C)C)n2)cc1S(=O)(=O)N1CCOCC1	6.57	7.23	4.5	7.15	–	–	–	–	–

Structure (SMILES)	pKi (Cannabinoid receptor 1 [1])	pKi (Cannabinoid receptor 2 [2])	Ratio Ki (Homo sapiens)	pEC50 (Cannabinoid receptor 2 [3])	Activity (Cannabinoid receptor 1 [4]) [%]	Activity (Rattus norvegicus [5]) [%]	Activity (Rattus norvegicus [6]) [%]	remaining at 0.5 h [7] [%]	remaining at 0.5 h [8] [%]
Cc1ccc(-c2nnn(CC3CCCCC3)n2)cc1S(=O)(=O)N1CCOCC1	6.25	7.09	6.9	7.11	–	–	–	–	–
Cc1ccc(-c2n[nH]c(CC3CCCCC3)n2)cc1S(=O)(=O)N1CCOCC1	6.51	7.57	11	7.24	–	–	–	–	–
Cc1ccc(NC(=O)C2CCCCC2)cc1S(=O)(=O)N1CCOCC1	5.72	6.92	16	–	–	–	–	–	–
Cc1ccc(NC(=O)c2ccc(Cl)cc2)cc1S(=O)(=O)N1CCOCC1	–	5.54	–	–	25	–	–	–	–
Cc1ccc(-c2noc(C(C)(C)C)n2)cc1S(=O)(=O)N1CCOCC1	6.29	7.12	6.8	7.11	–	–	–	–	–
Cc1ccc(-c2cc(CC(C)(C)C)[nH]n2)cc1S(=O)(=O)N1CCOCC1	6.12	7.12	10	6.92	–	–	–	–	–
Cc1ccc(-c2noc(CC3CCCCC3)n2)cc1S(=O)(=O)N1CCOCC1	6.13	6.89	5.9	6.96	–	–	–	–	–
Cc1ccc(-c2c[nH]c(C(C)(C)C)n2)cc1S(=O)(=O)N1CCOCC1	6.11	7.09	–	6.89	–	–	–	–	–
Cc1ccc(-c2nc(CC3CCCCC3)cs2)cc1S(=O)(=O)N1CCOCC1	6.41	7.64	17	6.92	–	–	–	–	–
Cc1ccc(C(=O)N[C@H]2C(C)(C)[C@@H]3CC[C@@]2(C)C3)cc1S(=O)(=O)N1CCOCC1	6.27	7.32	11	7.60	–	–	–	–	–
Cc1ccc(NC(=O)C2C(C)(C)C2(C)C)cc1S(=O)(=O)N1CCOCC1	5.47	7.64	150	7.96	–	183	262	1	2
Cc1ccc(NC(=O)[C@@H]2C[C@@]3(C)CC[C@]2(C)O3)cc1S(=O)(=O)N1CCOCC1	5.54	6.18	4.4	–	–	–	–	–	–
Cc1ccc(NC(=O)[C@H]2C(C)(C)[C@@H]3CC[C@@]2(C)C3)cc1S(=O)(=O)N1CCOCC1	5.92	8.03	130	7.31	–	–	–	–	–
Cc1ccc(NC(=O)C(C)(C)C)cc1S(=O)(=O)N1CCOCC1	–	6.27	–	–	4.7	–	–	–	–
O=C(NCc1ccccc1)c1ccc(Br)c(S(=O)(=O)N2CCOCC2)c1	< 6.00	6.10	–	–	–	–	–	–	–
Cc1ccc(NC(=O)C2CCCCC2(C)C)cc1S(=O)(=O)N1CCOCC1 (stereo unspecified)	6.10	7.96	72	5.08	–	–	–	–	–
Cc1ccc(NC(=O)C2(C)CCCCC2)cc1S(=O)(=O)N1CCOCC1	5.92	7.46	34	7.48	–	–	–	–	–
Cc1ccc(-c2cnc(C(C)(C)C)[nH]2)cc1S(=O)(=O)N1CCOCC1	–	–	9.4	–	–	–	–	–	–
Cc1ccc(-c2n[nH]c(CC(C)(C)C)n2)cc1S(=O)(=O)N1CCOCC1	6.85	7.07	1.6	7.19	–	–	–	–	–

Source: ChEMBL document CHEMBL1136835, “CB2 selective sulfamoyl benzamides: optimization of the amide functionality” (Bioorg Med Chem Lett, 2009)
